Source: ChEMBL document CHEMBL1123090, “Inhibition of liver alcohol dehydrogenase and ethanol metabolism by 3-substituted thiolane 1-oxides” (J Med Chem, 1985)

Assays:
[1] = In vitro inhibitory constant against rat liver alcohol dehydrogenase was determined
Summary of the method: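 Enzymes partially purified from liver (DEAE-cellulose, then AMP-agarose affinity), all steps 0–5 °C. Ethanol varied 0.4–2 mM, 0.5 mM NAD+, 83 mM potassium phosphate pH 7.3 with 40 mM KCl, 37 °C. At least three inhibitor levels; 32 initial velocities by A340. Kii from uncompetitive fit; one or two experiments.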

[2] = Compound dose that causes 50% toxicity in mice was determined; type: organism-based; conditions: mouse, in vivo
Summary of the method: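 Fed male Swiss-Webster mice (16–20 g) given ip injections of sulfoxide solutions at 0.1–10 M (the concentration of the injected solution), at 0.1 mL/10 g body weight.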

Rattus norvegicus = species: Rattus norvegicus; assay: The Kii was determined with varied concentrations of inhibitor and ethanol by determining blood alcohol concentration in rats; type: functional
Summary of the method: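 Fed male Sprague-Dawley rats (175–280 g) given inhibitor ip at 0–1.0 mmol/kg in saline, then 10 min later ethanol 19.6 mmol/kg ip. Tail blood ethanol measured over time by GC with tert-butyl alcohol internal standard. Initial elimination rate taken from tangent after 60-min absorption phase; Kii by nonlinear fit.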

[3] = target: Alcohol dehydrogenase (Equus caballus) (UniProt P00327+P00328); assay: In vitro inhibitory constant against horse liver alcohol dehydrogenase was determined
[4] = tested on: Alcohol dehydrogenase (Macaca mulatta); assay: In vitro inhibitory constant against monkey liver alcohol dehydrogenase was determined; conditions: Cercopithecidae

CCCCCCC1CC[S+]([O-])C1 (centres undefined)
Kii [1]: 0.13 µM | LD50 [2]: 770 µmol/kg | Kii (Rattus norvegicus): 65 µmol/kg | Kii [3]: 0.19 µM | Kii [4]: 0.35 µM

CC1CC[S+]([O-])C1 (centres undefined)
Kii [1]: 19 µM | LD50 [2]: 1300 µmol/kg | Kii (Rattus norvegicus): 64 µmol/kg | Kii [3]: 7.5 µM | Kii [4]: 460 µM

[O-][S+]1CCCC1 [TETRAMETHYLENE SULFOXIDE]
Kii [1]: 130 µM | LD50 [2]: 45000 µmol/kg | Kii (Rattus norvegicus): 340 µmol/kg | Kii [4]: 1600 µM

[O-][S+]1CCC(c2ccccc2)C1 (centres undefined)
Kii [1]: 1.1 µM | LD50 [2]: 4000 µmol/kg | Kii (Rattus norvegicus): 87 µmol/kg | Kii [3]: 0.36 µM | Kii [4]: 1.5 µM

CCCCC1CC[S+]([O-])C1 (centres undefined)
Kii [1]: 1.1 µM | LD50 [2]: 1400 µmol/kg | Kii (Rattus norvegicus): 11 µmol/kg | Kii [3]: 0.63 µM | Kii [4]: 2.3 µM
